According to ChEMBL document CHEMBL1155278, “3,4-Diaryl-isoxazoles and -imidazoles as potent dual inhibitors of p38alpha mitogen activated protein kinase and casein kinase 1delta” (J Med Chem, 2009):

Columns and labels:
[1] = biological target: SRSF protein kinase 1 (Homo sapiens) (UniProt Q96SB4); assay: Inhibition of SRPK1 assessed as residual activity at 10 uM by Cherenkov counting relative to control in presence of 50 uM ATP
How it was run: (§1)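 Single-concentration profiling at 10 μM in a 78-kinase panel. Kinase activity is expressed as a percentage of control assays run without compound.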

[2] = biological target: Tyrosine-protein kinase CSK (Homo sapiens) (UniProt P41240); assay: Inhibition of CSK assessed as residual activity at 10 uM by Cherenkov counting relative to control in presence of 20 uM ATP
How it was run: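 Single-point profiling at 10 µM in a panel of 78 protein kinases. Kinase activity is expressed as a percentage relative to control assays without compound.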

[3] = biological target: T1, MAP kinase-activated protein kinase 5 (Homo sapiens) (UniProt Q8IW41); assay: Inhibition of PRAK assessed as residual activity at 10 uM by Cherenkov counting relative to control in presence of 20 uM ATP; how it was run: as §1
T1 sequence (whole entry): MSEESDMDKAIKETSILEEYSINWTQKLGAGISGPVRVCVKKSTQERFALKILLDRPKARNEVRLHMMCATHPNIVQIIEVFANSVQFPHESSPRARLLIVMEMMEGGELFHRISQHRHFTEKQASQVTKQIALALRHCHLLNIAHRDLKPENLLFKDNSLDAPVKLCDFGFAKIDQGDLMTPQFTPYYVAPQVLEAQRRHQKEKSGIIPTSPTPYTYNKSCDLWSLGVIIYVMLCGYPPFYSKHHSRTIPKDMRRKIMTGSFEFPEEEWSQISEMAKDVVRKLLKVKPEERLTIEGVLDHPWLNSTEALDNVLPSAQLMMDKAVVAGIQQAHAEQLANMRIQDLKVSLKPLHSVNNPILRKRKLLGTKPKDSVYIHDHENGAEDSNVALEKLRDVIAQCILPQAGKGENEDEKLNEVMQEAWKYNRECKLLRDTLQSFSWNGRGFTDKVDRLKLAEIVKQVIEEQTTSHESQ

[4] = biological target: T2, Inhibitor of nuclear factor kappa-B kinase subunit epsilon (Homo sapiens) (UniProt Q14164); assay: Inhibition of IKKepsilon assessed as residual activity at 10 uM by Cherenkov counting relative to control in presence of 50 uM ATP
T2 sequence (whole entry): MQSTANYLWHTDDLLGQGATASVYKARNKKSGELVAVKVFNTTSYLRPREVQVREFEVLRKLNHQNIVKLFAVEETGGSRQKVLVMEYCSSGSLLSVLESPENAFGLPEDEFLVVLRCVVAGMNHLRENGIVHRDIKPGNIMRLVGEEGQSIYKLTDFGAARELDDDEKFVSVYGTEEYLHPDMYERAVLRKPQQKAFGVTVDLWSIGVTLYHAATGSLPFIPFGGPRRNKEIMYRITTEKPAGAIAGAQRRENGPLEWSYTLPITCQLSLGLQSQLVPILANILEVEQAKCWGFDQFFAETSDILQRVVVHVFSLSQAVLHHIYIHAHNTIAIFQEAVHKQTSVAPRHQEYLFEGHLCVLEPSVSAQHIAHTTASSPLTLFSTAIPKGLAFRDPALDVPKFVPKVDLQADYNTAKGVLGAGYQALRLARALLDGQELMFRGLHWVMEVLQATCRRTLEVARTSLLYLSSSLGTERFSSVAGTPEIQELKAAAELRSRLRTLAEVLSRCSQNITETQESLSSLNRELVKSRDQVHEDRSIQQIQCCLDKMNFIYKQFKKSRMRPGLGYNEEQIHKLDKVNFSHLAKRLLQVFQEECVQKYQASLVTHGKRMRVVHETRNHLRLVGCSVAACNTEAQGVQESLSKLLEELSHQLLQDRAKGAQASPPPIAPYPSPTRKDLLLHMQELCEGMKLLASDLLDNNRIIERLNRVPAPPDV

[5] = biological target: Mitogen-activated protein kinase 11 (Homo sapiens) (UniProt Q15759); assay: Inhibition of p38beta assessed as residual activity at 0.1 uM by Cherenkov counting relative to control
How it was run: (§2)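 Single-concentration screen at 0.1 μM in a 76-kinase panel. ATP for each kinase was set near its Km for ATP. Residual activity is given as a percentage of control assays without compound, mean of n = 3 ± SD.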

[6] = biological target: Mitogen-activated protein kinase 9 (Homo sapiens) (UniProt P45984); assay: Inhibition of JNK2 at 0.1 uM by Cherenkov counting in presence of 20 uM ATP
How it was run: (§3)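 Single-concentration selectivity screen at 0.1 μM against a panel of 76 protein kinases. Each kinase was run at an ATP level approximating its Km for ATP. Output is mean residual activity as % of the control assay without compound, n = 3 ± SD.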

[7] = biological target: Serine/threonine-protein kinase 26 (Homo sapiens) (UniProt Q9P289); assay: Inhibition of MST4 assessed as residual activity at 0.1 uM by Cherenkov counting relative to control in presence of 20 uM ATP; how it was run: as §3
[8] = biological target: Casein kinase I isoform epsilon (Homo sapiens, UniProt P49674); assay: Inhibition of recombinant CK1epsilon by Cherenkov counting in presence of 20 uM ATP
[9] = biological target: Tyrosine-protein kinase Lck (Homo sapiens) (UniProt P06239); assay: Inhibition of Lck assessed as residual activity at 0.1 uM by Cherenkov counting relative to control in presence of 50 uM ATP; how it was run: as §3
[10] = biological target: Ribosomal protein S6 kinase alpha-3 (Homo sapiens) (UniProt P51812); assay: Inhibition of RSK2 assessed as residual activity at 0.1 uM by Cherenkov counting relative to control in presence of 50 uM ATP; how it was run: as §2
[11] = biological target: MAP/microtubule affinity-regulating kinase 3 (Homo sapiens) (UniProt P27448); assay: Inhibition of MARK3 assessed as residual activity at 0.1 uM by Cherenkov counting relative to control in presence of 5 uM ATP; how it was run: as §3
[12] = biological target: Serine/threonine-protein kinase pim-2 (Homo sapiens) (UniProt Q9P1W9); assay: Inhibition of PIM2 assessed as residual activity at 0.1 uM by Cherenkov counting relative to control in presence of 5 uM ATP; how it was run: as §3

Mitogen-activated protein kinase 9 (Homo sapiens), sequence (P45984 whole entry, looked up): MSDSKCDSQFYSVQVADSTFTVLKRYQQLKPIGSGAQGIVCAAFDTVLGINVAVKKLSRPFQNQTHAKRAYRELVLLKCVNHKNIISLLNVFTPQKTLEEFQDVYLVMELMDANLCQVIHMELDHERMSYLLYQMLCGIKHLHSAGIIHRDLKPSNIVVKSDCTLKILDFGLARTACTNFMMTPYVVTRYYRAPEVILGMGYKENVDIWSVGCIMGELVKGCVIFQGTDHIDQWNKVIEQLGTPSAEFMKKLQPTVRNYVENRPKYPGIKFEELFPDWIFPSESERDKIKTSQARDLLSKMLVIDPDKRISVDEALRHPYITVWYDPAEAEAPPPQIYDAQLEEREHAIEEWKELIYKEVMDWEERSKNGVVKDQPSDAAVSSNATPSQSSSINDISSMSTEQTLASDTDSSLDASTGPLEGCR
Casein kinase I isoform epsilon, sequence (P49674 whole entry, canonical isoform): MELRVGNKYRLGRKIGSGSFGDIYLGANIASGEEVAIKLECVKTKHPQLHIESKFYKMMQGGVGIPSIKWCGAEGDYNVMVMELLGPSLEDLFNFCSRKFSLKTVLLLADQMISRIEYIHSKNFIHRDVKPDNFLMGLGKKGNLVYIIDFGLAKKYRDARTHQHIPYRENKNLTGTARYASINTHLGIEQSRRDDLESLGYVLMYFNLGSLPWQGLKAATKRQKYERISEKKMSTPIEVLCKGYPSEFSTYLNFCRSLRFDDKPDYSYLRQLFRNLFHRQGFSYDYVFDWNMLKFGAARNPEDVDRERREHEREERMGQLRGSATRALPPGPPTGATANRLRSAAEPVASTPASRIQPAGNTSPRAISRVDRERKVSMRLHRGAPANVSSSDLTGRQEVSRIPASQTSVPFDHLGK
Mitogen-activated protein kinase 11 (Homo sapiens), sequence (Q15759 whole entry): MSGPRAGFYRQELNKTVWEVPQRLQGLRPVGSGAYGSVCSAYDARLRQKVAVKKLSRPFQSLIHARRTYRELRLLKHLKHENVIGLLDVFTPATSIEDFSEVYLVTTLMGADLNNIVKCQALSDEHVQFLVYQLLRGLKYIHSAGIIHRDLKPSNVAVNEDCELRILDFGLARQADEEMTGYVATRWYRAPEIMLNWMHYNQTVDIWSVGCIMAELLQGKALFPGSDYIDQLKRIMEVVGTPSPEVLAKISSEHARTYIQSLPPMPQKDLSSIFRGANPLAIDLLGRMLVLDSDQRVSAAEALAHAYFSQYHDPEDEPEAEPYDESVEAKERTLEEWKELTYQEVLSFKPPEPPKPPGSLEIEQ
SRSF protein kinase 1 (Homo sapiens), sequence (Q96SB4 whole entry): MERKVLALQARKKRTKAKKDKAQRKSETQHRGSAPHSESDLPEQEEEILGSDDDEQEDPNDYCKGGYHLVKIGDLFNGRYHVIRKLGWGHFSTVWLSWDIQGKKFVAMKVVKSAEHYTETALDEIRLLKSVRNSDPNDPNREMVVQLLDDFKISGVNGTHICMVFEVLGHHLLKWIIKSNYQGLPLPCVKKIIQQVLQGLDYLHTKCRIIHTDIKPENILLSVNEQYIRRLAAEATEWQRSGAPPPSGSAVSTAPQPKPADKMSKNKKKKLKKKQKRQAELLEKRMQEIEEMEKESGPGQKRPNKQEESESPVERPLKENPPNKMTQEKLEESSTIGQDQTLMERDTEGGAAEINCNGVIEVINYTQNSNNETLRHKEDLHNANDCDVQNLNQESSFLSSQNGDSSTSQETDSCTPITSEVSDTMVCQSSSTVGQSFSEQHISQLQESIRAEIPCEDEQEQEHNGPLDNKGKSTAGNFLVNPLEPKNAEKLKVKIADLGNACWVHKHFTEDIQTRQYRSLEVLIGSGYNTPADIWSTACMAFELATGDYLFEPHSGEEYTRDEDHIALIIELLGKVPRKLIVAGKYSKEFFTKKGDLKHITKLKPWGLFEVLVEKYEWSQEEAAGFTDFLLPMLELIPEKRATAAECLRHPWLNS
Ribosomal protein S6 kinase alpha-3 (Homo sapiens), sequence (P51812 whole entry): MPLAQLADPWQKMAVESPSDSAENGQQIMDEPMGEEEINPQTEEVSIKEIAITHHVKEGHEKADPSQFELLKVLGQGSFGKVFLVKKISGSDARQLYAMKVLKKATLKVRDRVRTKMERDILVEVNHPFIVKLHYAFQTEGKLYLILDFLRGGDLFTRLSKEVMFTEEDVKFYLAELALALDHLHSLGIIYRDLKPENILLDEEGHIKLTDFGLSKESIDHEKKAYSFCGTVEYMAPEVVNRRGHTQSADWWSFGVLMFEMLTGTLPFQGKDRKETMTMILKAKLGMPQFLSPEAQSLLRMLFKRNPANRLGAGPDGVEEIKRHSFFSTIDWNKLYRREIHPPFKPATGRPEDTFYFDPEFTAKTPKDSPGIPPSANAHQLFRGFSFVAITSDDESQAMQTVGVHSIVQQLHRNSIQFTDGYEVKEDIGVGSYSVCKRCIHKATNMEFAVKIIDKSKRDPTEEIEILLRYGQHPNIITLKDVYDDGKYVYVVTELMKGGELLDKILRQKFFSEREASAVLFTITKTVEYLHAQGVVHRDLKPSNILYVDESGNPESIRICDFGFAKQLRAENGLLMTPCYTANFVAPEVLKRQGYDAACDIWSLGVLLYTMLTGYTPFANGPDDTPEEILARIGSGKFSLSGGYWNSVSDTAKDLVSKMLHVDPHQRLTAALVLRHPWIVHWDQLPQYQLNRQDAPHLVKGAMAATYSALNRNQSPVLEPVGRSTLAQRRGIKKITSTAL
Tyrosine-protein kinase Lck (Homo sapiens), sequence (P06239 2-509 limits assumed): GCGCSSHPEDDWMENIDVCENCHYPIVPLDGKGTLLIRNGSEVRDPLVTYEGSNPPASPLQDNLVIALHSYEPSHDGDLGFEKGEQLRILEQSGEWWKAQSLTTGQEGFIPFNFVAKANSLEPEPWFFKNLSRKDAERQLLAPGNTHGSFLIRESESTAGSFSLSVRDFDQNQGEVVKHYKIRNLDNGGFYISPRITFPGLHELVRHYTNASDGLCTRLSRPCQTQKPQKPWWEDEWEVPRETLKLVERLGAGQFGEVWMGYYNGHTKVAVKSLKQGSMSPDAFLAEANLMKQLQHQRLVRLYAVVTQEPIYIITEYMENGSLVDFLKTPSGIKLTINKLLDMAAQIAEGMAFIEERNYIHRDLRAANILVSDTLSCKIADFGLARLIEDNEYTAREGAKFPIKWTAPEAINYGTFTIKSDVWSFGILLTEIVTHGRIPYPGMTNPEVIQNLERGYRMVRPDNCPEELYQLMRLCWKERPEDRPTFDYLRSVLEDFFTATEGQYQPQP
MAP/microtubule affinity-regulating kinase 3 (Homo sapiens), sequence (P27448 whole entry, looked up): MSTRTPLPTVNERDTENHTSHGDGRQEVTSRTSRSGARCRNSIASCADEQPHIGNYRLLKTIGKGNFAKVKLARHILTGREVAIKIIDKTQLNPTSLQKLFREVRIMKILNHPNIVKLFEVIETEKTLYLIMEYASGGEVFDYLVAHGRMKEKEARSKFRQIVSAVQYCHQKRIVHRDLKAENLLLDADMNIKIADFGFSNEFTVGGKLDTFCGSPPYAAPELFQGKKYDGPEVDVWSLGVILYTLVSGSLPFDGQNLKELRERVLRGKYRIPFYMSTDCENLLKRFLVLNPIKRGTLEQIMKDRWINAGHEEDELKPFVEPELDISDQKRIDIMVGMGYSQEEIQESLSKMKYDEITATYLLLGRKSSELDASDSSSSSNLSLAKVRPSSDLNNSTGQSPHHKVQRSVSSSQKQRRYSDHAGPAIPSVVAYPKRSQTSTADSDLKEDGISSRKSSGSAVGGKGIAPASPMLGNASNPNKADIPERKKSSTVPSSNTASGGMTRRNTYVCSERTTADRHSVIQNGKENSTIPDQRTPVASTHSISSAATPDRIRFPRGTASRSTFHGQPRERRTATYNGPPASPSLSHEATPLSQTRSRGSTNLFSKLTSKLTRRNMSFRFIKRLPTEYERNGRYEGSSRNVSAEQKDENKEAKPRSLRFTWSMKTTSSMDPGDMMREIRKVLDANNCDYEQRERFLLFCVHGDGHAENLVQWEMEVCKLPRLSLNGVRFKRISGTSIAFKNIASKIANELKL
Serine/threonine-protein kinase 26 (Homo sapiens), sequence (Q9P289 2-416 limits assumed): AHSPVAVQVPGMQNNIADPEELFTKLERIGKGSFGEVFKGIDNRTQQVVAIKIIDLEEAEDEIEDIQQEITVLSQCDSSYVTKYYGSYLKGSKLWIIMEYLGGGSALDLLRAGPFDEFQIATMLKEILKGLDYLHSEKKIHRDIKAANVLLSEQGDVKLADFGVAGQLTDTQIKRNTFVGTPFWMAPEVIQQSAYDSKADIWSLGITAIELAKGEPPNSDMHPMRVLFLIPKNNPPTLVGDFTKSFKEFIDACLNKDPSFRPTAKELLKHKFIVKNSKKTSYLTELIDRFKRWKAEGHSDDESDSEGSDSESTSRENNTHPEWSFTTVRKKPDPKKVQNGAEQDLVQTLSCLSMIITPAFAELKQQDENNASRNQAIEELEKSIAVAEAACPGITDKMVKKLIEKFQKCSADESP
Tyrosine-protein kinase CSK (Homo sapiens), sequence (P41240 2-450 limits assumed): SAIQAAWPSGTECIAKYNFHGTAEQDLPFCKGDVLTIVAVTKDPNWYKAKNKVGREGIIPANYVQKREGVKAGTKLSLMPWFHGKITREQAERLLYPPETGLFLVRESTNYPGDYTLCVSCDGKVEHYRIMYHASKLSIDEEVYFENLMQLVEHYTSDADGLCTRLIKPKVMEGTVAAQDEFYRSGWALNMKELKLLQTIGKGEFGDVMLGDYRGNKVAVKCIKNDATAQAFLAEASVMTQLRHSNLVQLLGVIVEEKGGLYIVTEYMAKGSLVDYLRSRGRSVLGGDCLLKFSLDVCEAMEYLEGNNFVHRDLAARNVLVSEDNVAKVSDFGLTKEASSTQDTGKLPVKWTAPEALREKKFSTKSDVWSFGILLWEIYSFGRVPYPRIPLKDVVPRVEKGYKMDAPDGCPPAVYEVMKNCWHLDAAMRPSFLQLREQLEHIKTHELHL

Row | SMILES | Activity [1] | Activity [2] | Activity [3] | Activity [4] | Activity [5] | inhibition [6] | Activity [7] | IC50 [8] | Activity [9] | Activity [10] | Activity [11] | Activity [12]
1 | CC(C)c1onc(-c2ccc(F)cc2)c1-c1ccncc1 | 81% | 87% | 88% | 81% | – | – | – | – | – | – | – | –
2 | COc1ccc(/C=C/C(=O)Nc2cc(-c3[nH]c([S+](C)[O-])nc3-c3ccc(F)cc3)ccn2)c(OC)c1 (centres undefined) | – | – | – | – | 46% | 88% | 86% | 0.447 µM | 74% | 94% | 89% | 101%
3 | COc1ccc(/C=C/C(=O)Nc2cc(-c3[nH]c(SC)nc3-c3ccc(F)cc3)ccn2)c(OC)c1 | – | – | – | – | 17% | 69% | 90% | 0.073 µM | 50% | 86% | 87% | 87%
4 | CC(C)c1noc(-c2ccc(F)cc2)c1-c1ccncc1 | 86% | 95% | 98% | 71% | – | – | – | – | – | – | – | –
